Where a name gives a salt, the structure may show the parent alone.
Tests used:
HIV-1LAI = experiment: microbe, parasite or virus in culture; assay type: cell-based; conditions: Human immunodeficiency virus 1, MT2, 168 h, read-out: IC50 against HIV-1LAI
[1] = Cytotoxicity assay in PXB cells; assay type: cell-based; conditions: human
PXB cells = experiment: Cytotoxicity assay in PXB cells; assay type: cell-based; conditions: read-out: CC50 in PXB cells; PXB cells, continuous exposure; mean ± 1 S.D.
HBVWT^Ce = HBVWT^Ce viremia in infected human-liver-chimeric mice; assay type: in vivo; conditions: for reduction of HBVWT^Ce DNA (viremia), day 14: 14 days, average reduction by day 14
HBVETV^R = HBVETV^R viremia in infected human-liver-chimeric mice; assay type: in vivo; conditions: for reduction of HBVETV^R viremia, day 14: 14 days, average reduction by day 14; for block of HBVETV^R viremia: once-daily peroral 1 mg/kg/day over 14 days, abstract
Procedure, shortened: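 uPA/SCID mice with livers repopulated by human hepatocytes, infected with recombinant ETV-resistant HBV clone (L180M/S202G/M204V). Dosing began 7–14 weeks after inoculation: test compound, ETV or saline given intragastrically at 1 mg/kg once daily for 14 days, n=2–4 per group. Serum HBV-DNA (S gene) measured by real-time PCR. Change from day 0 compared by repeated-measures ANOVA, two-tailed, uncorrected.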

HBVWT^D = experiment: microbe, parasite or virus in culture; assay type: cell-based; conditions: Hepatitis B virus, HepG2.2.15, read-out: anti-HBV activity IC50
[2] = tested on: human DNA polymerases, α, β, and γ; conditions: ref Nakata et al., 2007; cited from earlier work
[3] = assay type: in vivo, human-liver-chimeric mice; conditions: 1 mg/kg/day oral, 14 days, HBV-infected mice
[4] = CC50 in PXB cells, PXB cells, continuous exposure, mean ± 1 S.D.
[5] = 1 mg/kg/day oral, average reduction by 3 days after start

Nc1ccn([C@@H]2CS[C@H](CO)O2)c(=O)n1 [3TC, lamivudine]
IC50 (HIV-1LAI): 660 ± 150 nM
CC50 [1, 4]: > 100000 nM

CC(C)(C)C(=O)OCOP(=O)(COCCn1cnc2c(N)ncnc21)OCOC(=O)C(C)(C)C [ADV, adefovir dipivoxil]
IC50 (HIV-1LAI): 660 ± 200 nM
CC50 [1, 4]: 71500 ± 19300 nM

N#C[C@]1(CO)O[C@@H](n2cnc3c(N)ncnc32)C[C@@H]1O [CdA, 4’-C-cyano-2’-deoxyadenosine]
IC50 (HIV-1LAI): 94 ± 4 nM
CC50 [1, 4]: 5400 ± 1500 nM

N#C[C@]1(CO)O[C@@H](n2cc(F)c3c(N)ncnc32)C[C@@H]1O [CdFA, 4’-C-cyano-7-deaza-7-fluoro-2’-deoxyadenosine]
IC50 (HIV-1LAI): 880 ± 10 nM
CC50 (PXB cells): 55900 ± 5700 nM
reduction of HBVWT^Ce DNA (viremia), day 14 (HBVWT^Ce; 1 mg/kg/day oral): 0.7 log10 copies/mL
reduction of HBVWT^Ce DNA (viremia), day 3 (HBVWT^Ce; [5]): 0.5 log10 copies/mL
block of HBVWT viremia (HBVWT^Ce; once-daily peroral 1 mg/kg/day over 14 days, abstract): 0.7 logs
reduction of HBVETV^R viremia, day 14 (HBVETV^R; 1 mg/kg/day oral): 1.2 log10 copies/mL
reduction of HBVETV^R viremia, day 3 (HBVETV^R; [5]): 0.6 log10 copies/mL
block of HBVETV^R viremia (HBVETV^R): 1.2 logs
IC50 (HBVWT^D): ~26 nM

N#C[C@]1(CO)O[C@@H](n2cnc3c(=O)[nH]c(N)nc32)C[C@@H]1O [CdG, 4’-C-cyano-2’-deoxyguanosine]
IC50 (HIV-1LAI): 0.6 ± 0.1 nM
CC50 [1, 4]: 370 ± 30 nM

C#C[C@]1(CO)O[C@@H](n2cnc3c(N)nc(F)nc32)C[C@@H]1O [EFdA, 4’-ethynyl-2-fluoro-2’-deoxyadenosine]
inhibition of the activity of human DNA polymerases α, β, and γ [2]: little inhibition

C=C1[C@H](CO)[C@@H](O)C[C@@H]1n1cnc2c(=O)[nH]c(N)nc21 [ETV, entecavir]
IC50 (HIV-1LAI): 1000 ± 400 nM
CC50 [1, 4]: 252000 ± 37500 nM
reduction of HBVWT^Ce DNA (viremia), day 14 (HBVWT^Ce; 1 mg/kg/day oral): 2.2 log10 copies/mL
reduction of HBVETV^R viremia, day 14 (HBVETV^R; 1 mg/kg/day oral): 0.5 log10 copies/mL
block of HBVETV^R viremia (HBVETV^R): only slightly suppressed
changes in serum human albumin levels [3]: no significant differences

CC(C)OC(=O)[C@H](C)N[P@](=O)(CO[C@H](C)Cn1cnc2c(N)ncnc21)Oc1ccccc1 [TAF, tenofovir alafenamide]
IC50 (HIV-1LAI): 4 ± 2 nM
CC50 [1]: 5700 ± 1900 nM

CC(C)OC(=O)OCOP(=O)(CO[C@H](C)Cn1cnc2c(N)ncnc21)OCOC(=O)OC(C)C [TDF, tenofovir disoproxil fumarate]
IC50 (HIV-1LAI): 30 ± 10 nM
CC50 ([1]; PXB cells): 33400 ± 10900 nM

From PMC7164687 (Antiviral research, 2020)
